Data set [1] is described as follows: Safety and tolerability. To be noted: for Participants reporting at least 1 AE: n = 16. The data set is classed as in vivo, human. A digest of the protocol:
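Phase I open-label two-part study in opioid-dependent, HIV-seronegative adults on stable once-daily opioid maintenance, 16 per part. Usual dose alone on day 1, then with test compound 600 mg ER BID on days 2–9, confined day -1 to day 10. Safety assessed by AE reports, vital signs (screening, days 1, 5, 10), ECG/physical exam (screening, day 1, day 10) and clinical labs (days 5, 9).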

For data set [2], the system named is HIV‐1. The settings on record: cited from earlier work.
The format of data set [3] is in vivo. The settings on record: human, plasma, oral.
The conditions of data set [4]: human, in vivo; cited from earlier work.
Where [5] appears, read: Part 1, while receiving MET with FTR.
The mark [6] stands for this setting: Part 2, while receiving BUP/NLX with FTR.

The values that follow come from article PMC6624406 (British Journal of Clinical Pharmacology, 2019).

Consider `COc1cnc(-n2cnc(C)n2)c2c1c(C(=O)C(=O)N1CCN(C(=O)c3ccccc3)CC1)cn2COP(=O)(O)O` [FTR, Fostemsavir], for which the Tolerability result in data set [1] (FTR 600 mg ER BID coadministered with MET or BUP/NLX) is “well tolerated”. Also, the results for the Participants reporting headache in data set [1] (setting [5]) and in data set [1] (setting [6]) were 12.5% and 6.3%, respectively. In addition, the Participants reporting nausea turned out to be 12.5% in data set [1] (setting [5]) and 18.8% in data set [1] (setting [6]). Further, the “Participants reporting at least 1 AE” value in data set [1] (Part 1, while receiving MET with FTR 600 mg ER BID) is recorded as 62.5%; in data set [1] (Part 2, while receiving BUP/NLX with FTR 600 mg ER BID), 50.0%. The “Decline in HIV‐1 RNA” value in data set [2] (8 days of functional FTR monotherapy, FTR 600 mg ER BID) is on record as 0.8 log10 copies/mL. The “Rate of HIV virological suppression” value in data set [2] (FTR with an optimized background therapy for 24 and 48 weeks) was 54%.

In general, AUC refers to the area under the concentration-time curve, a measure of exposure. A word on the Cmax: it is the peak of the concentration-time curve. `COc1cnc(-n2cnc(C)n2)c2[nH]cc(C(=O)C(=O)N3CCN(C(=O)c4ccccc4)CC3)c12` [TMR, temsavir] yielded an AUC in data set [3] of 9760 ng·h/mL. Further, the concentration at 12 h in data set [3] (TMR C12, geometric mean (coefficient of variation [%]), FTR 600 mg ER BID coadministered with BUP/NLX) stood at 468 ng/mL. Further, in data set [3] (TMR Cmax, geometric mean (coefficient of variation [%]), FTR 600 mg ER BID coadministered with BUP/NLX), the Cmax worked out at 2050 ng/mL. Besides, the Accumulation in data set [4] was under 2 fold.
